# Bioassay records: PubChem, Broad Institute
# ERp5 block: ERp5 (human) disulfide isomerase inhibition. ERp5 insulin aggregation, absorbance 650 nm, 90 min. inhibition, % at 9.99 µM. hit rate 0.05% among 350,000. AID 651711;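 active means mean replicate inhibition above about 25%, with every replicate also reaching it, limit read from the data, passing the limit was not always enough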
# PDI inh: inhibitors of human protein disulfide isomerase. P07237. inhibition, % at 10 µM. PDI insulin aggregation turbidity, A650, 90 min. hit rate 0.052% among 350,000;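 active means mean inhibition across replicates of 30% or more, whatever share of single replicates reach that level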
# FGF22 binding: shifts melting point of recombinant human FGF22. AID 651658. activity (Tm shift, normalised), % at 9.99 µM. hit rate 1.5% among 340,000. Q9HCT0. recombinant FGF22 thermal shift, SYPRO orange fluorescence; percent of sucrose octasulfate shift, DMSO zero;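 active means mean Tm shift, scaled 0 neutral to 100 positive control, at about 1.3% or above, every replicate too, limit read from the data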
# S100A4 MyoIIA: blocks human S100A4 binding to myosin IIA peptide. P26447. S100A4/TAMRA-MyoIIA peptide fluorescence polarization. inhibition, % at 10.7 µM. hit rate 0.14% among 360,000;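 active means mean inhibition of at least 70% across replicates, with every replicate also reaching that level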
#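 Material: S100A4 monomer (human). Medium: Calcium-containing HEPES buffer, pH 7.2. Probe or stimulus: labelled myosin peptide probe, 5 nM. Compound dosing: one concentration per compound. Timing: polarization read 5 min after assay mix addition, stable 5–60 min. Benchmarks: DMSO as neutral control, TFP as positive control.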
# ERAP1 inh: blocks human ERAP1 aminopeptidase activity; recombinant ERAP1, Leu-AMC fluorescence, 60 min; inhibition, % at 10.7 µM; hit rate 0.15% among 340,000; AID 652197;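 active means mean replicate inhibition of at least 30%, or all replicates individually reaching that 30% level; inactive means mean below 30% and not every replicate reaching it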;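 further: 0% = neutral control wells and 100% = L-leucinethiol positive control wells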
# Target sequence (Q9NZ08 whole entry, looked up): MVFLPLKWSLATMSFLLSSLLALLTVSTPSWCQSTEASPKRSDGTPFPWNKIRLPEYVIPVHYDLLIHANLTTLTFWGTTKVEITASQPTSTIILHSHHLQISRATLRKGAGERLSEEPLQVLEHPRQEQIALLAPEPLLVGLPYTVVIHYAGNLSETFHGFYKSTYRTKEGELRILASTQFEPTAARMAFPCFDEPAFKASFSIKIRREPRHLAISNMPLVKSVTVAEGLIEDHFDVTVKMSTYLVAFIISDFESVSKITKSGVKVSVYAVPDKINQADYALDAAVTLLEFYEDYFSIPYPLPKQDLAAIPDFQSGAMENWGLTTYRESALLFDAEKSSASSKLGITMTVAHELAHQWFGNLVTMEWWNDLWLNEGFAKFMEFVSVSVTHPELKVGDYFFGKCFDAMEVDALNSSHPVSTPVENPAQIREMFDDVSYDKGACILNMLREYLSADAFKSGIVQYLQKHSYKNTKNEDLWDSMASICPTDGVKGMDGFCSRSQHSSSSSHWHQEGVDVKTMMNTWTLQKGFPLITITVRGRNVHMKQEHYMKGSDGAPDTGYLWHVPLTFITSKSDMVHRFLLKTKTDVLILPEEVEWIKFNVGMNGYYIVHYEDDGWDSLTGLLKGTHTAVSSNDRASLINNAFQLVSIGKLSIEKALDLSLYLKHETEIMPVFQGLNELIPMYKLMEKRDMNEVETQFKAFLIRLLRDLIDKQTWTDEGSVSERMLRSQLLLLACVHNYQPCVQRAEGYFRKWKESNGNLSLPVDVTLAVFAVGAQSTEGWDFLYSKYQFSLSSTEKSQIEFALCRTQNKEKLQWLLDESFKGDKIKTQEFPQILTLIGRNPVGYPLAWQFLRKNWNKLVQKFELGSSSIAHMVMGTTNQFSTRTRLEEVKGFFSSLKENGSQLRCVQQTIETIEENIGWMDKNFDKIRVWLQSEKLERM
# The depositor's hits bear a star; x = no result given. The full list was thinned out, with hits kept by preference.
SMILES,ERp5 block,PDI inh,FGF22 binding,S100A4 MyoIIA,ERAP1 inh
COc1ccc(OC)c(NC(=O)CSc2nnnn2C)c1,1,5,43*,1,0
CCS(=O)(=O)Nc1ccc2c(c1)C(=O)N(C)C[C@@H](OC)[C@@H](C)CN(C(C)=O)[C@H](C)CO2,-1,x,-1,98*,1
CCOC(=O)CSc1ccc(C(=O)Nc2ccc(OC)cc2)cn1,3,6,43*,-1,1
COc1ccc(S(=O)(=O)Nc2ccc3c(c2)C(=O)N([C@@H](C)CO)C[C@H](C)[C@H](CN(C)Cc2ccc(-c4ccccc4)cc2)O3)cc1,3,x,-1,5,5
O=C(NCCc1ccccc1)C1c2ccccc2C(=O)N1C1CC1 (configuration not stated),x,-1,x,x,x
COc1cccc(C(=O)NCC(=O)NNc2ncnc(N)c2[N+](=O)[O-])c1,-1,-4,43*,-2,1
Cc1ccc(/C=C2/SC(=Nc3ccc(F)cc3)NC2=O)s1,6,-4,0,9,82*
Cc1nn(CC(=O)NC2CC2)c(C)c1S(=O)(=O)N(C)C,3,7,43*,0,1
Cc1ccc(Cc2cnc(N3C(=N)SC(C)C3=O)s2)cc1 (configuration not stated),6,0,43*,-5,-4
FC(F)(F)c1ccccc1NC(=S)NC1CCN(Cc2ccccc2)CC1,2,6,44*,-1,-1
CCC/C(=C1/c2ccccc2C(=O)N1c1ccccc1)c1c(C)noc1C,2,x,43*,-2,1
CN(C(=O)COC(=O)/C=C/c1cn(-c2ccccc2)nc1-c1ccc2c(c1)OCCO2)C1CCS(=O)(=O)C1 (configuration not stated),-3,-2,43*,-9,4
COc1cccc(-c2nc(-c3ccncc3)no2)c1,4,2,0,2,1
Oc1ccc(/C=N/NC(=S)Nc2cccnc2)cc1,0,-4,1.5*,-4,x
CCCCN(C)CCNC(=O)CCn1nc(-c2ccc(Cl)cc2)ccc1=O,2,9,42,1,0
CCNC(=O)C[C@H]1CC[C@@H]2[C@H](COC[C@@H](O)CN2Cc2ccccc2F)O1,0,x,0,6,2
COc1cc([N+](=O)[O-])ccc1NC(=O)NCc1ccco1,1,2,44*,1,-2
CC(=O)Nc1ccc(N/C=C(\C#N)S(=O)(=O)c2ccc(Cl)cc2)cc1,1,-3,0,-3,0
COc1ccc(C(=O)CSc2ccccc2C(=O)O)cc1,2,6,44*,-1,-16
CCCNC(=O)C[C@H]1C[C@H]2c3cc(NS(C)(=O)=O)ccc3O[C@H]2[C@@H](CO)O1,27*,x,0,-5,1
CCSC1=NCCN1S(=O)(=O)c1ccc(Cl)cc1,0,22,43*,18,-2
Cc1cc(-c2ccccc2)nc(=O)[nH]1,x,0,x,x,x
C[n+]1ccc(/C=C/c2cccs2)cc1,2,-8,0,-5,53*
CCOc1ccccc1/C=N/N1CCN(Cc2ccccc2)CC1,-4,1,0,-3,3
O=C(CCC(=O)N/N=C/c1ccco1)N/N=C/c1ccco1,1,0,0,5,-1
SMILES,ERp5 block,PDI inh,FGF22 binding,S100A4 MyoIIA,ERAP1 inh
COc1cccc2c1C(=O)c1c(O)c3c(c(O)c1C2=O)C[C@@](O)(C(=O)CO)C[C@@H]3OC1CC(N)C(O)C(C)O1 (some centres not stated),7,16,0,187*,6
CC(C)CC#Cc1cnc2c(c1)C(=O)N([C@@H](C)CO)C[C@H](C)[C@H](CN(C)C(=O)Nc1cc(F)ccc1F)O2,-2,x,0,-5,0
CN(C(=O)C1Cc2c(-c3ccccc3Oc3ccccc3)ccnc2O1)c1ccccc1 (configuration not stated),2,7,0,-4,-3
C[C@@H]1CCCCO[C@H](CN(C)C(=O)Nc2ccc(F)cc2)[C@@H](C)CN([C@H](C)CO)C(=O)c2cc(NC(=O)Nc3ccc(C(F)(F)F)cc3)ccc2O1,-1,x,0,-7,-4
CCn1nnnc1NCc1ccc(OCc2ccc(F)cc2Cl)c(OC)c1,2,5,43*,-1,4
O=C1OC(c2cccs2)=N/C1=C\c1ccc(-c2ccccc2Cl)o1,0,5,0,5,-4
COCCNc1nc(NCc2ccc(C(C)C)cc2)c2sccc2n1,1,11,23*,-17,-1
CCCCN(CCCC)C(=O)CN(C)S(=O)(=O)c1ccc2c(c1)n(C)c(=O)c(=O)n2C,-6,-13,0,0,0
Cc1ccc(Nc2cc(C)nc3nc(C)nn23)c(C)c1,5,x,0,5,x
NNC(=O)c1sc(-c2ccccc2)cc1N,9,1,44*,-3,4
COCCN(C(=O)c1cccc(OC)c1)c1nnc(-c2ccncc2)s1,x,0,x,x,x
CCCCCCCCCCCCCCCC(O)C[N+](C)(C)CCO (configuration not stated),8,14,0,-11,50*
O=C1ON=C(c2ccc(Cl)c([N+](=O)[O-])c2)/C1=C/c1cccc([N+](=O)[O-])c1O,-22,9,0,3,99*
Cc1noc(C)c1COc1ccc(C(=O)N(C)CCOc2ccccc2)cc1,7,1,0,-6,0
CCOC(=O)c1c2c(n(-c3ccc(OC)cc3)c1C)C(=O)C(=O)c1ccccc1-2,x,10,x,x,x
Cc1ccc(S(=O)(=O)Nc2cc3c4c(c2)CC(=O)N4CCC3)cc1,-4,-7,0,-3,3
Cc1ccc(NC(=O)CN2CCCN(S(=O)(=O)c3ccc(Br)s3)CC2)cc1,13,1,0,1,0
COc1ccc(NC(=O)Nc2ccc3c(c2)C(=O)N([C@H](C)CO)C[C@H](C)[C@H](CN(C)Cc2ccc(C(=O)O)cc2)OCCCC[C@H](C)O3)cc1,-3,x,0,25,0
COc1ccc2c3c([nH]c2c1)[C@H](CO)N(S(=O)(=O)c1ccc(C)cc1)CC31CN(C(=O)Cc2cccnc2)C1,1,x,0,-2,1
COc1ccc(NC(=O)COC(=O)C2=COCCO2)cc1OC,1,-4,44*,-1,1
CC(C)COCC(O)CC(Cc1ccccc1)C(=O)NN (configuration not stated),-3,0,43*,0,2
CC(=O)Nc1ccc(NC(=O)C(C)O/N=C/c2cccc([N+](=O)[O-])c2)cc1 (configuration not stated),x,4,x,x,x
COC1OC2COC(c3ccccc3)OC2C(NC(C)=O)C1OC(C)=O (configuration not stated),3,-3,45*,-1,1
